Experimental data published in ChEMBL document CHEMBL4038338 (J Med Chem, 2017).
pKi: −log10 of the molar value. Calls of active or inactive are those of the source. The rule behind the calls is not given here.

Columns and labels:
[1] = Thiol reactivity using recombinant human full length 13C-labeled La antigen (100 to 324 residues) expressed in Escherichia coli BL21(DE3) by ALARM NMR
[2] = biological target: T1, Calpain-1 catalytic subunit (Homo sapiens, UniProt P07384); assay: Inhibition of human erythrocytes calpain-1 using Suc-Leu-Tyr-AMC as substrate by kinetic fluorescence assay
T1 sequence (P07384 whole entry): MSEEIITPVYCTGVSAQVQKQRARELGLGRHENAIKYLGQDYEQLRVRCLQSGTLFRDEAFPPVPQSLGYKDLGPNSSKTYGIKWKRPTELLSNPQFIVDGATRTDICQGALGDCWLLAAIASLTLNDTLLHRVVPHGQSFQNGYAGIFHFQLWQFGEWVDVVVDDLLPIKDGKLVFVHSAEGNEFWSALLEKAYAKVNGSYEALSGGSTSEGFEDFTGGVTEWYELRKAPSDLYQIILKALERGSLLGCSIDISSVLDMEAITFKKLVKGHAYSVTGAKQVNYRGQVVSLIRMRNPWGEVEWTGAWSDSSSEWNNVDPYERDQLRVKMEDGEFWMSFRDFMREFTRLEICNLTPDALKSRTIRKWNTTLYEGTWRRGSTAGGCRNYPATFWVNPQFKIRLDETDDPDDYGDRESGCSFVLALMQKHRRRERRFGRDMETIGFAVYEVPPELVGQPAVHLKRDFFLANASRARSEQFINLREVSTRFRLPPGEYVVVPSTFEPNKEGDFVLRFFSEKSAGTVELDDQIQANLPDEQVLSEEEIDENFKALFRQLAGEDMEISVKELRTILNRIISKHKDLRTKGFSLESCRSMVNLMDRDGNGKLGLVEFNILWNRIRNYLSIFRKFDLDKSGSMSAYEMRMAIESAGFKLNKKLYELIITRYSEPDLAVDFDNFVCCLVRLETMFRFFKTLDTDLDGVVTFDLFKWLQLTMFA

Homo sapiens [3] = species on record: Homo sapiens; assay: Selectivity ratio of Ki for recombinant human cathepsin S expressed in Escherichia coli to Ki for human erythrocytes calpain-1
How it was run: (§1)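 Ki ratios from kinetic fluorescence assays. Cathepsins B (0.25 nM), L (1 nM), K (3 nM) and S (0.5 nM) in MES buffer at pH 6.0. All at room temperature; Ki by Cheng-Prusoff.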

[4] = Selectivity ratio of Ki for human liver cathepsin L to Ki for human erythrocytes calpain-1
[5] = Selectivity ratio of Ki for human liver cathepsin B to Ki for human erythrocytes calpain-1
[6] = biological target: T2, Calpain-1 catalytic subunit (Homo sapiens) (UniProt P07384); assay: Inhibition of human erythrocytes calpain-1 using Suc-Leu-Tyr-AMC as substrate in presence of up to 10 mM glutathione by kinetic fluorescence assay
T2 sequence (whole entry): T1 sequence (P07384 whole entry)

Homo sapiens [7] = species on record: Homo sapiens; assay: Selectivity ratio of Ki for recombinant human procathepsin K expressed in Escherichia coli to Ki for human erythrocytes calpain-1; how it was run: as §1

pKi ([2]; read-out: Ki) | inhibition [6] | pKi ([2]; read-out: Ki(app)) | Compound | Thiol reactivity [1] | Ratio Ki (Homo sapiens [3]) | Ratio Ki [4] | Ratio Ki [5] | Ratio Ki (Homo sapiens [7])
7.06 | Active |  | NC(=O)C(=O)C(Cc1ccccc1)NC(=O)c1cccnc1-n1ccc(-c2ccc(Cl)cc2)n1 (configuration not stated) | Metabolite not detected | > 300 | 89 | 6 | 9
7.42 | Active |  | NC(=O)C(=O)C(Cc1ccccc1)NC(=O)c1cccnc1-n1ccc(Cc2ccccc2)n1 (configuration not stated) | Metabolite not detected | 75 | 50 | 9 | 9
7.14 | Active |  | NC(=O)C(=O)C(Cc1ccccc1)NC(=O)c1cccnc1-n1ccc(-c2ccc(C(F)(F)F)cc2)n1 (configuration not stated) | Metabolite not detected | 87 | 210 | 11 | 22
6.91 | Active |  | CCCCC(NC(=O)c1cccnc1-c1csc(-c2ccccc2)n1)C(=O)C(N)=O (configuration not stated) | Metabolite not detected | 27 | 13 | 2 | 1
7.32 | Active |  | NC(=O)C(=O)C(Cc1ccccc1)NC(=O)c1cccnc1-n1ccc(C2CCOCC2)n1 (configuration not stated) | Metabolite not detected | 147 | 56 | 14 | 13
7.08 | Active |  | COc1ccc(-c2ccn(-c3ncccc3C(=O)NC(Cc3ccccc3)C(=O)C(N)=O)n2)cc1 (configuration not stated) | Metabolite not detected | > 500 | 81 | 11 | 17
7.09 | Active |  | NC(=O)C(=O)C(Cc1ccccc1)NC(=O)c1ccccc1-c1csc(-c2ccccc2)n1 (configuration not stated) | Metabolite not detected | 186 | 116 | 23 | < 1
7.49 | Active |  | CCCCC(NC(=O)c1cccnc1-n1ccc(-c2ccccc2)n1)C(=O)C(N)=O (configuration not stated) | Metabolite not detected | 61 | 25 | 1 | 2
6.79 | Active |  | NC(=O)C(=O)C(Cc1ccccc1)NC(=O)c1cccnc1-n1cccn1 (configuration not stated) | Metabolite not detected | 21 | 20 | 1 | 3
7.00 | Active |  | NC(=O)C(=O)C(Cc1ccccc1)NC(=O)c1cccnc1-n1cc2c(n1)CCCC2 (configuration not stated) | Metabolite not detected | 10 | 45 | 2 | 2
 |  | 8.00 | NC(=O)C(=O)[C@H](Cc1ccccc1)NC(=O)c1cccnc1-n1ccc(-c2ccccc2)n1 |  |  |  |  | 
7.68 | Active |  | NC(=O)C(=O)C(Cc1ccccc1)NC(=O)c1cccnc1-n1cc(-c2ccccc2)cn1 (configuration not stated) | Metabolite not detected | 14 | 12 | <1 | 1
6.75 | Active |  | NC(=O)C(=O)C(Cc1ccccc1)NC(=O)c1cccnc1-c1coc(-c2ccccc2)n1 (configuration not stated) | Metabolite not detected | 127 | 29 | 11 | 20
7.37 | Active |  | NC(=O)C(=O)C(Cc1ccccc1)NC(=O)c1ccccc1-n1ccc(-c2ccccc2)n1 (configuration not stated) | Metabolite not detected | 82 | 38 | 7 | 1
7.35 | Active |  | NC(=O)C(=O)C(Cc1ccccc1)NC(=O)c1cccnc1-n1cnc(-c2ccccc2)c1 (configuration not stated) | Metabolite not detected | 54 | 23 | <1 | < 1
7.42 | Active |  | NC(=O)C(=O)C(Cc1ccccc1)NC(=O)c1cccnc1-c1csc(-c2ccccc2)n1 (configuration not stated) | Metabolite not detected | 310 | 139 | 39 | 11
7.70 | Active |  | CCCCC(NC(=O)c1cccnc1-n1cc(-c2ccccc2)cn1)C(=O)C(N)=O (configuration not stated) | Metabolite not detected | 2 | 4 | <1 | < 1
7.03 | Active |  | NC(=O)C(=O)C(Cc1ccccc1)NC(=O)c1cccnc1-n1ccc(C2CC2)n1 (configuration not stated) | Metabolite not detected | 50 | 34 | 4 | 7
6.63 | Active |  | NC(=O)C(=O)C(Cc1ccccc1)NC(=O)c1cccnc1-c1nc(-c2ccccc2)cs1 (configuration not stated) | Metabolite not detected | 105 | 37 | 10 | 11
7.39 | Active |  | NC(=O)C(=O)C(Cc1ccccc1)NC(=O)c1cccnc1-n1ccc(-c2ccc(CN3CCOCC3)cc2)n1 (configuration not stated) | Metabolite not detected | 240 | 5 | <1 | < 1
7.25 | Active |  | NC(=O)C(=O)C(Cc1ccccc1)NC(=O)c1cccnc1-n1ccc(C2CCCCC2)n1 (configuration not stated) | Metabolite not detected | 92 | 33 | 9 | 10
6.84 | Active |  | CN1CCC(c2ccn(-c3ncccc3C(=O)NC(Cc3ccccc3)C(=O)C(N)=O)n2)CC1 (configuration not stated) | Metabolite not detected | 89 | 2 | 2 | 1
7.09 | Active |  | CC(C)(C)c1ccn(-c2ncccc2C(=O)NC(Cc2ccccc2)C(=O)C(N)=O)n1 (configuration not stated) | Metabolite not detected | 56 | 10 | 16 | 24
7.42 | Active |  | CCCCC(NC(=O)c1cccnc1-n1cnc(-c2ccccc2)c1)C(=O)C(N)=O (configuration not stated) | Metabolite not detected | 22 | 22 | <1 | < 1
